How the values were obtained:
[1] = tested on: SK-N-SH; assay: Effect on neurite outgrowth activity in human SK-N-SH cells assessed as increase in number of vericosites at 100 uM after 5 days; format: functional
How it was run: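 Human SK-N-SH cells plated at 4.7 × 10^4 cell/mL in gridded 60 mm dishes. Compound added once at culture start at 100 µM; vehicle 0.1% DMSO. Cells examined after 5 days in four areas (650 × 430 µm). Varicosity number counted per cell, 40 cells per value, mean ± sem. Compared with control by Student's t-test, P < 0.05.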

[2] = tested on: SK-N-SH; assay: Induction of neurite outgrowth in human SK-N-SH cells at 100 uM after 5 days relative to control; format: functional
How it was run: (§1)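 SK-N-SH cells were plated at 4.7 × 10^4 cell/mL in gridded 60 mm dishes. Compound was added once at the start of culture, with 0.1% DMSO vehicle as control. After 5 days, 100-300 cells in four 650 × 430 µm areas were scored for the percentage bearing neurites longer than 50 µm, expressed as % of control. Values are mean ± sem of eight sights; Student's t-test, P < 0.05.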

[3] = tested on: SK-N-SH; assay: Cytotoxicity against human SK-N-SH cells at 100 uM; format: cell-based
[4] = tested on: SK-N-SH; assay: Induction of neurite outgrowth in human SK-N-SH cells at 10 uM after 5 days relative to control; format: functional; how it was run: as §1

| SMILES | Activity [2] [%] | other results |
| --- | --- | --- |
| CC(C)=CCC[C@](C)(O[C@@H]1O[C@H](CO[C@@H]2O[C@H](CO)[C@@H](O)[C@H](O)[C@H]2O)[C@@H](O)[C@H](O)[C@H]1O)[C@H]1CC[C@]2(C)[C@@H]1[C@H](O)C[C@@H]1[C@@]3(C)CC[C@H](O[C@@H]4O[C@H](CO)[C@@H](O)[C@H](O)[C@H]4O[C@@H]4O[C@H](CO)[C@@H](O)[C@H](O)[C@H]4O[C@@H]4OC[C@@H](O)[C@H](O)[C@H]4O)C(C)(C)[C@@H]3CC[C@]12C [NOTOGINSENOSIDE FA] | 147 | Activity [1]: 0.53 |
| CC(C)(O)[C@@H]1CC[C@@](C)([C@H]2CC[C@]3(C)[C@@H]2[C@H](O)C[C@@H]2[C@@]4(C)CC[C@H](O)C(C)(C)[C@@H]4[C@@H](O[C@@H]4O[C@H](CO[C@H]5O[C@H](CO)[C@@H](O)[C@H](O)[C@H]5O)[C@@H](O)[C@H](O)[C@H]4O[C@@H]4OC[C@@H](O)[C@H](O)[C@H]4O)C[C@]23C)O1 | 104.1 |  |
| CC(C)=CCC[C@](C)(O[C@@H]1O[C@H](CO)[C@@H](O)[C@H](O)[C@H]1O)[C@H]1CC[C@]2(C)[C@@H]1[C@H](O)C[C@@H]1[C@@]3(C)CC[C@H](O)C(C)(C)[C@@H]3[C@@H](O[C@@H]3O[C@H](CO)[C@@H](O)[C@H](O)[C@H]3O[C@@H]3O[C@@H](C)[C@H](O)[C@@H](O)[C@H]3O)C[C@]12C [GINSENOSIDE RE] | 83.5 |  |
| CC(C)=CCC[C@](C)(O[C@@H]1O[C@H](CO[C@@H]2OC[C@@H](O)[C@H](O)[C@H]2O)[C@@H](O)[C@H](O)[C@H]1O)[C@H]1CC[C@]2(C)[C@@H]1[C@H](O)C[C@@H]1[C@@]3(C)CC[C@H](O[C@@H]4O[C@H](CO)[C@@H](O)[C@H](O)[C@H]4O[C@@H]4O[C@H](CO)[C@@H](O)[C@H](O)[C@H]4O)C(C)(C)[C@@H]3CC[C@]12C [GINSENOSIDE RB3] | 228 | Activity [1]: 0.8 |
| C[C@@H]1O[C@@H](O[C@H]2[C@H](O[C@H]3C[C@]4(C)[C@H](C[C@@H](O)[C@@H]5[C@@H]([C@]6(C)CC[C@@H](C(C)(C)O)O6)CC[C@]54C)[C@@]4(C)CC[C@H](O)C(C)(C)[C@H]34)O[C@H](CO)[C@@H](O)[C@@H]2O)[C@H](O)[C@H](O)[C@H]1O |  | Activity [3]: Toxic; Activity [4]: 103% |
| CC(C)(O)[C@@H]1CC[C@@](C)([C@H]2CC[C@]3(C)[C@@H]2[C@H](O)C[C@@H]2[C@@]4(C)CC[C@H](O)C(C)(C)[C@@H]4[C@@H](O[C@@H]4O[C@H](CO)[C@@H](O)[C@H](O)[C@H]4O)C[C@]23C)O1 | 91.4 |  |
| CC(C)(O)[C@@H]1CC[C@@](C)([C@H]2CC[C@]3(C)[C@@H]2[C@H](O)C[C@@H]2[C@@]4(C)CC[C@H](O)C(C)(C)[C@@H]4[C@@H](O[C@@H]4O[C@H](CO)[C@@H](O)[C@H](O)[C@H]4O[C@@H]4OC[C@@H](O)[C@H](O)[C@H]4O)C[C@]23C)O1 [MAJONOSIDE R2] | 109.6 |  |
| CC(C)=CCC[C@](C)(O[C@@H]1O[C@H](CO)[C@@H](O)[C@H](O)[C@H]1O)[C@H]1CC[C@]2(C)[C@@H]1[C@H](O)C[C@@H]1[C@@]3(C)CC[C@H](O)C(C)(C)[C@@H]3[C@@H](O[C@@H]3O[C@H](CO)[C@@H](O)[C@H](O)[C@H]3O[C@@H]3OC[C@@H](O)[C@H](O)[C@H]3O)C[C@]12C [NOTOGINSENOSIDE R1] | 84.6 |  |
| CC(=O)OC[C@H]1O[C@@H](O[C@H]2C[C@]3(C)[C@H](C[C@@H](O)[C@@H]4[C@@H]([C@]5(C)CC[C@@H](C(C)(C)O)O5)CC[C@]43C)[C@@]3(C)CC[C@H](O)C(C)(C)[C@H]23)[C@H](O[C@@H]2O[C@H](C)[C@@H](O)[C@H](O)[C@@H]2O)[C@@H](O)[C@@H]1O [VINA-GINSENOSIDE R1] | 82.2 |  |
| CC(=O)OC[C@H]1O[C@@H](O[C@H]2C[C@]3(C)[C@H](C[C@@H](O)[C@@H]4[C@@H]([C@]5(C)CC[C@@H](C(C)(C)O)O5)CC[C@]43C)[C@@]3(C)CC[C@H](O)C(C)(C)[C@H]23)[C@H](O[C@@H]2OC[C@@H](O)[C@H](O)[C@H]2O)[C@@H](O)[C@@H]1O [GINSENOSIDE R2] | 97 |  |
| CC(C)=CCC[C@](C)(O[C@@H]1O[C@H](CO[C@@H]2O[C@H](CO)[C@@H](O)[C@H](O)[C@H]2O)[C@@H](O)[C@H](O)[C@H]1O)[C@H]1CC[C@]2(C)[C@@H]1[C@H](O)C[C@@H]1[C@@]3(C)CC[C@H](O[C@@H]4O[C@H](CO)[C@@H](O)[C@H](O)[C@H]4O[C@@H]4O[C@H](CO)[C@@H](O)[C@H](O)[C@H]4O)C(C)(C)[C@@H]3CC[C@]12C [GINSENOSIDE RB1] | 178 | Activity [1]: 0.93 |
| CC(C)=CCC[C@](C)(O[C@@H]1O[C@H](CO)[C@@H](O)[C@H](O)[C@H]1O)[C@H]1CC[C@]2(C)[C@@H]1[C@H](O)C[C@@H]1[C@@]3(C)CC[C@H](O)C(C)(C)[C@@H]3[C@@H](O[C@@H]3O[C@H](CO)[C@@H](O)[C@H](O)[C@H]3O)C[C@]12C [GINSENOSIDE RG1] | 107.3 |  |
| CC(C)=CCC[C@](C)(O[C@@H]1O[C@H](CO)[C@@H](O)[C@H](O)[C@H]1O)[C@H]1CC[C@]2(C)[C@@H]1[C@H](O)C[C@@H]1[C@@]3(C)CC[C@H](O)C(C)(C)[C@@H]3[C@@H](O[C@@H]3O[C@H](CO)[C@@H](O)[C@H](O)[C@H]3O[C@@H]3O[C@H](CO)[C@@H](O)[C@H](O)[C@H]3O)C[C@]12C | 96.6 |  |
